From article PMC4076525 (The Journal of General Physiology, 2014)

What was measured:
[1] = Extent of FeEnt-induced quenching of FM fluorescence in live cells; assay type: cell-based, Escherichia coli; conditions: 10 nM FeEnt, 2.5 × 10^7 cells/ml, FM-labeled mutants
Procedure, shortened: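 Hosts were tonB+ ΔfepA or ΔtonB ΔfepA E. coli expressing plasmid-borne Cys-substituted FepA, grown in iron-deficient MOPS medium to late log. 10^10 cells were labeled with 5 µM fluorescein-5-maleimide in 50 mM Na2HPO4, 0.9% NaCl, pH 6.5, for 5 min at 37°C. Labeling was quenched with β-mercaptoethanol, and cells were resuspended in PBS with 0.4% glucose. FeEnt was added to 2.5 × 10^7 cells in 3 ml, stirred at 2°C, with emission read at 520 nm.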

59FeEnt transport = assay type: cell-based, Escherichia coli; conditions: for Transport rate relative to wild-type FepA: FM-modified, TonB-dependent uptake; for Vmax fold lower after fluoresceination: 59FeEnt uptake
Procedure, shortened: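 Cultures were grown in LB with antibiotics, then in iron-deficient MOPS medium to 10^9 cells/ml. Cells were assayed before and after labeling with 5 µM fluorescein-5-maleimide (pH 6.5 phosphate/NaCl buffer, 5 min, 37°C, β-mercaptoethanol stop). Uptake was measured in MOPS medium with 0.4% glucose at 37°C in 10-ml volumes. KM and Vmax came from an enzyme-kinetics equation fit per sample.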

B1: S275C: E. coli FepA with Cys substitution at S275, surface loop 3 (protein, UniProt P05825 23-746, looked up, variant S275C)
Ferrienterobactin receptor: QEPTDTPVSHDDTIVVTAAEQNLQAPGVSTITADEIRKNPVARDVSKIIRTMPGVNLTGNSTSGQRGNNRQIDIRGMGPENTLILIDGKPVSSRNSVRQGWRGERDTRGDTSWVPPEMIERIEVLRGPAAARYGNGAAGGVVNIITKKGSGEWHGSWDAYFNAPEHKEEGATKRTNFSLTGPLGDEFSFRLYGNLDKTQADAWDINQGHQSARAGTYATTLPAGREGVINKDINGVVRWDFAPLQSLELEAGYSRQGNLYAGDTQNTNSDSYTRCKYGDETNRLYRQNYALTWNGGWDNGVTTSNWVQYEHTRNSRIPEGLAGGTEGKFNEKATQDFVDIDLDDVMLHSEVNLPIDFLVNQTLTLGTEWNQQRMKDLSSNTQALTGTNTGGAIDGVSTTDRSPYSKAEIFSLFAENNMELTDSTIVTPGLRFDHHSIVGNNWSPALNISQGLGDDFTLKMGIARAYKAPSLYQTNPNYILYSKGQGCYASAGGCYLQGNDDLKAETSINKEIGLEFKRDGWLAGVTWFRNDYRNKIEAGYVAVGQNAVGTDLYQWDNVPKAVVEGLEGSLNVPVSETVMWTNNITYMLKSENKTTGDRLSIIPEYTLNSTLSWQAREDLSMQTTFTWYGKQQPKKYNYKGQPAVGPETKEISPYSIVGLSATWDVTKNVSLTGGVDNLFDKRLWRAGNAQTTGDLAGANYIAGAGAYTYNEPGRTWYMSVNTHF
- Quenching of FM emissions by FeEnt binding [1]: unaffected by FeEnt

B2: S271C-FM (conjugate, UniProt P05825 23-746, looked up, variant S271C)
Ferrienterobactin receptor: QEPTDTPVSHDDTIVVTAAEQNLQAPGVSTITADEIRKNPVARDVSKIIRTMPGVNLTGNSTSGQRGNNRQIDIRGMGPENTLILIDGKPVSSRNSVRQGWRGERDTRGDTSWVPPEMIERIEVLRGPAAARYGNGAAGGVVNIITKKGSGEWHGSWDAYFNAPEHKEEGATKRTNFSLTGPLGDEFSFRLYGNLDKTQADAWDINQGHQSARAGTYATTLPAGREGVINKDINGVVRWDFAPLQSLELEAGYSRQGNLYAGDTQNTNSDCYTRSKYGDETNRLYRQNYALTWNGGWDNGVTTSNWVQYEHTRNSRIPEGLAGGTEGKFNEKATQDFVDIDLDDVMLHSEVNLPIDFLVNQTLTLGTEWNQQRMKDLSSNTQALTGTNTGGAIDGVSTTDRSPYSKAEIFSLFAENNMELTDSTIVTPGLRFDHHSIVGNNWSPALNISQGLGDDFTLKMGIARAYKAPSLYQTNPNYILYSKGQGCYASAGGCYLQGNDDLKAETSINKEIGLEFKRDGWLAGVTWFRNDYRNKIEAGYVAVGQNAVGTDLYQWDNVPKAVVEGLEGSLNVPVSETVMWTNNITYMLKSENKTTGDRLSIIPEYTLNSTLSWQAREDLSMQTTFTWYGKQQPKKYNYKGQPAVGPETKEISPYSIVGLSATWDVTKNVSLTGGVDNLFDKRLWRAGNAQTTGDLAGANYIAGAGAYTYNEPGRTWYMSVNTHF
modifications: fluorescein-5-maleimide label
- Transport rate relative to wild-type FepA (59FeEnt transport): 65%

B3: A322C (protein, UniProt P05825 23-746, looked up, variant A322C)
Ferrienterobactin receptor: QEPTDTPVSHDDTIVVTAAEQNLQAPGVSTITADEIRKNPVARDVSKIIRTMPGVNLTGNSTSGQRGNNRQIDIRGMGPENTLILIDGKPVSSRNSVRQGWRGERDTRGDTSWVPPEMIERIEVLRGPAAARYGNGAAGGVVNIITKKGSGEWHGSWDAYFNAPEHKEEGATKRTNFSLTGPLGDEFSFRLYGNLDKTQADAWDINQGHQSARAGTYATTLPAGREGVINKDINGVVRWDFAPLQSLELEAGYSRQGNLYAGDTQNTNSDSYTRSKYGDETNRLYRQNYALTWNGGWDNGVTTSNWVQYEHTRNSRIPEGLCGGTEGKFNEKATQDFVDIDLDDVMLHSEVNLPIDFLVNQTLTLGTEWNQQRMKDLSSNTQALTGTNTGGAIDGVSTTDRSPYSKAEIFSLFAENNMELTDSTIVTPGLRFDHHSIVGNNWSPALNISQGLGDDFTLKMGIARAYKAPSLYQTNPNYILYSKGQGCYASAGGCYLQGNDDLKAETSINKEIGLEFKRDGWLAGVTWFRNDYRNKIEAGYVAVGQNAVGTDLYQWDNVPKAVVEGLEGSLNVPVSETVMWTNNITYMLKSENKTTGDRLSIIPEYTLNSTLSWQAREDLSMQTTFTWYGKQQPKKYNYKGQPAVGPETKEISPYSIVGLSATWDVTKNVSLTGGVDNLFDKRLWRAGNAQTTGDLAGANYIAGAGAYTYNEPGRTWYMSVNTHF
- 59FeEnt transport rate compared with wild-type FepA (59FeEnt transport; before fluoresceination): about half that rate

B4: A698C-FM: FepA A698C labeled with fluorescein-5-maleimide (FM) (conjugate, UniProt P05825 23-746, looked up, variant A698C)
Ferrienterobactin receptor: QEPTDTPVSHDDTIVVTAAEQNLQAPGVSTITADEIRKNPVARDVSKIIRTMPGVNLTGNSTSGQRGNNRQIDIRGMGPENTLILIDGKPVSSRNSVRQGWRGERDTRGDTSWVPPEMIERIEVLRGPAAARYGNGAAGGVVNIITKKGSGEWHGSWDAYFNAPEHKEEGATKRTNFSLTGPLGDEFSFRLYGNLDKTQADAWDINQGHQSARAGTYATTLPAGREGVINKDINGVVRWDFAPLQSLELEAGYSRQGNLYAGDTQNTNSDSYTRSKYGDETNRLYRQNYALTWNGGWDNGVTTSNWVQYEHTRNSRIPEGLAGGTEGKFNEKATQDFVDIDLDDVMLHSEVNLPIDFLVNQTLTLGTEWNQQRMKDLSSNTQALTGTNTGGAIDGVSTTDRSPYSKAEIFSLFAENNMELTDSTIVTPGLRFDHHSIVGNNWSPALNISQGLGDDFTLKMGIARAYKAPSLYQTNPNYILYSKGQGCYASAGGCYLQGNDDLKAETSINKEIGLEFKRDGWLAGVTWFRNDYRNKIEAGYVAVGQNAVGTDLYQWDNVPKAVVEGLEGSLNVPVSETVMWTNNITYMLKSENKTTGDRLSIIPEYTLNSTLSWQAREDLSMQTTFTWYGKQQPKKYNYKGQPAVGPETKEISPYSIVGLSATWDVTKNVSLTGGVDNLFDKRLWRAGNAQTTGDLAGCNYIAGAGAYTYNEPGRTWYMSVNTHF
modifications: fluorescein-5-maleimide label
- Transport rate relative to wild-type FepA (59FeEnt transport): 90%

B5: T550C-FM: FepA T550C labeled with fluorescein-5-maleimide (FM) (conjugate, UniProt P05825 23-746, looked up, variant T550C)
Ferrienterobactin receptor: QEPTDTPVSHDDTIVVTAAEQNLQAPGVSTITADEIRKNPVARDVSKIIRTMPGVNLTGNSTSGQRGNNRQIDIRGMGPENTLILIDGKPVSSRNSVRQGWRGERDTRGDTSWVPPEMIERIEVLRGPAAARYGNGAAGGVVNIITKKGSGEWHGSWDAYFNAPEHKEEGATKRTNFSLTGPLGDEFSFRLYGNLDKTQADAWDINQGHQSARAGTYATTLPAGREGVINKDINGVVRWDFAPLQSLELEAGYSRQGNLYAGDTQNTNSDSYTRSKYGDETNRLYRQNYALTWNGGWDNGVTTSNWVQYEHTRNSRIPEGLAGGTEGKFNEKATQDFVDIDLDDVMLHSEVNLPIDFLVNQTLTLGTEWNQQRMKDLSSNTQALTGTNTGGAIDGVSTTDRSPYSKAEIFSLFAENNMELTDSTIVTPGLRFDHHSIVGNNWSPALNISQGLGDDFTLKMGIARAYKAPSLYQTNPNYILYSKGQGCYASAGGCYLQGNDDLKAETSINKEIGLEFKRDGWLAGVTWFRNDYRNKIEAGYVAVGQNAVGCDLYQWDNVPKAVVEGLEGSLNVPVSETVMWTNNITYMLKSENKTTGDRLSIIPEYTLNSTLSWQAREDLSMQTTFTWYGKQQPKKYNYKGQPAVGPETKEISPYSIVGLSATWDVTKNVSLTGGVDNLFDKRLWRAGNAQTTGDLAGANYIAGAGAYTYNEPGRTWYMSVNTHF
modifications: fluorescein-5-maleimide label
- Vmax fold lower after fluoresceination (59FeEnt transport): 3–10 fold

B6: fepA+: wild-type E. coli FepA, outer membrane ferric enterobactin transporter, expressed from pHSG575 plasmid (protein, UniProt P05825 23-746, looked up)
Ferrienterobactin receptor: QEPTDTPVSHDDTIVVTAAEQNLQAPGVSTITADEIRKNPVARDVSKIIRTMPGVNLTGNSTSGQRGNNRQIDIRGMGPENTLILIDGKPVSSRNSVRQGWRGERDTRGDTSWVPPEMIERIEVLRGPAAARYGNGAAGGVVNIITKKGSGEWHGSWDAYFNAPEHKEEGATKRTNFSLTGPLGDEFSFRLYGNLDKTQADAWDINQGHQSARAGTYATTLPAGREGVINKDINGVVRWDFAPLQSLELEAGYSRQGNLYAGDTQNTNSDSYTRSKYGDETNRLYRQNYALTWNGGWDNGVTTSNWVQYEHTRNSRIPEGLAGGTEGKFNEKATQDFVDIDLDDVMLHSEVNLPIDFLVNQTLTLGTEWNQQRMKDLSSNTQALTGTNTGGAIDGVSTTDRSPYSKAEIFSLFAENNMELTDSTIVTPGLRFDHHSIVGNNWSPALNISQGLGDDFTLKMGIARAYKAPSLYQTNPNYILYSKGQGCYASAGGCYLQGNDDLKAETSINKEIGLEFKRDGWLAGVTWFRNDYRNKIEAGYVAVGQNAVGTDLYQWDNVPKAVVEGLEGSLNVPVSETVMWTNNITYMLKSENKTTGDRLSIIPEYTLNSTLSWQAREDLSMQTTFTWYGKQQPKKYNYKGQPAVGPETKEISPYSIVGLSATWDVTKNVSLTGGVDNLFDKRLWRAGNAQTTGDLAGANYIAGAGAYTYNEPGRTWYMSVNTHF
- Transport <FM Vmax (59FeEnt transport; 59FeEnt, 37°C, before modification with FM, listed as wild-type FepA): ~100 pMol/min/10^9 cells

B7: A383C-FM: FepA A383C labeled with fluorescein-5-maleimide (FM) (conjugate, UniProt P05825 23-746, looked up, variant A383C)
Ferrienterobactin receptor: QEPTDTPVSHDDTIVVTAAEQNLQAPGVSTITADEIRKNPVARDVSKIIRTMPGVNLTGNSTSGQRGNNRQIDIRGMGPENTLILIDGKPVSSRNSVRQGWRGERDTRGDTSWVPPEMIERIEVLRGPAAARYGNGAAGGVVNIITKKGSGEWHGSWDAYFNAPEHKEEGATKRTNFSLTGPLGDEFSFRLYGNLDKTQADAWDINQGHQSARAGTYATTLPAGREGVINKDINGVVRWDFAPLQSLELEAGYSRQGNLYAGDTQNTNSDSYTRSKYGDETNRLYRQNYALTWNGGWDNGVTTSNWVQYEHTRNSRIPEGLAGGTEGKFNEKATQDFVDIDLDDVMLHSEVNLPIDFLVNQTLTLGTEWNQQRMKDLSSNTQCLTGTNTGGAIDGVSTTDRSPYSKAEIFSLFAENNMELTDSTIVTPGLRFDHHSIVGNNWSPALNISQGLGDDFTLKMGIARAYKAPSLYQTNPNYILYSKGQGCYASAGGCYLQGNDDLKAETSINKEIGLEFKRDGWLAGVTWFRNDYRNKIEAGYVAVGQNAVGTDLYQWDNVPKAVVEGLEGSLNVPVSETVMWTNNITYMLKSENKTTGDRLSIIPEYTLNSTLSWQAREDLSMQTTFTWYGKQQPKKYNYKGQPAVGPETKEISPYSIVGLSATWDVTKNVSLTGGVDNLFDKRLWRAGNAQTTGDLAGANYIAGAGAYTYNEPGRTWYMSVNTHF
modifications: fluorescein-5-maleimide label
- Vmax fold lower after fluoresceination (59FeEnt transport): 3–10 fold
